Screening results deposited in PubChem BioAssay by Broad Institute.
EWS-Fli inh: blocks EWS/Fli oncoprotein-driven transcription; A673 NR0B1-luciferase reporter, viability-normalised; inhibition, % at 12.6 µM; actives 0.67% (n = 350,000);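 active = mean inhibition of at least 50% after viability correction, with every replicate also passing that limit; inconclusive = mean reaches 50% but only one of two replicates passes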;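 note: firefly luciferase signal divided by Alamar Blue viability fluorescence both relative to DMSO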
EBV LMP1 NFkB: inhibitors of Epstein-Barr LMP1-induced NF-kappaB reporter; LMP1-induced NF-kappaB luciferase reporter cells, luminescence; inhibition, % at 12.5 µM; actives 0.69% (n = 350,000); AID 504558; in the data active = inhibition above about 41%; inconclusive = no clear call, values can overlap the other calls;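 note: 0% = neutral control wells and 100% = reference inhibitor control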
aSyn UTR inh: MLPCN primary screen, SNCA 5' untranslated region; alpha-synuclein 5'UTR reporter, inhibitor activity; inhibition, % (tested at 7.5 µM); actives 0.82% (n = 300,000); AID 1813; in the data active = inhibition above about 60%; inconclusive = no clear call, values can overlap the other calls;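 note: H4 neuroglioblastoma cells stably carrying SNCA 5'UTR luciferase fusion; 0% = DMSO wells and 100% = positive control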
Shn3 inh set2: reduces Shn3 3'UTR luciferase signal in osteoblasts; Clone20 osteoblast Shn3 3'UTR firefly luciferase, 24 h; inhibition, % at 12.5 µM; actives 0.52% (n = 360,000); AID 588674;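 active = mean inhibition of at least 75% with every replicate also reaching 75%; inconclusive = mean inhibition at least 75% but some replicate below; inactive = mean inhibition below 75%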;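 note: 0% = median of neutral control wells and 100% = pilot-screen positive control compound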
FN deposition inh: fibronectin deposition inhibition | AH1F fibroblasts, Alexa488-fibronectin deposition fluorescence, overnight | inhibition, % at 12.6 µM | actives 0.086% (n = 350,000);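 active = mean inhibition across replicates of 30% or more, regardless of how many single replicates reach that level; inconclusive = mean under 30% yet at least half of replicates reach 30%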;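 note: positive control wells lacked labelled fibronectin entirely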
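Assay system: AH1F fibroblast monolayer, labelled fibronectin deposition. Amount: 10000 cells per well. Also added: labelled fibronectin 24 nM. Compound: single-point pinned compound. Incubation: cell attachment 1 h, compound and FN exposure overnight. Detection: fluorescence after three HBSS washes, excitation 485 nm, emission 525 nm. Read-out: inhibition of fibronectin deposition signal.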
PAX8 reporter: inhibitors of PAX8 transcriptional activity in RMG-I cells; RMG-I TPO-luciferase reporter, SteadyGlo, 24 h; inhibition, % at 12.6 µM; actives 1.2% (n = 360,000);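 active = mean replicate inhibition at least 60% with every replicate also reaching 60%; inconclusive = only one of the two criteria is met; inactive = mean below 60% and not all replicates reaching 60%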;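 note: luciferase light reporting Pax8 driven TPO promoter activity; plate controls were median of neutral control wells for no effect and mitoxantrone controls for full effect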
DNA binding: small molecule DNA binding by fluorescence polarization; AID 720586; shares compounds with EWS-Fli inh; actives 2% (n = 640); AC35, µM (top dose mostly 68 µM), inactives show at the top dose activity change, negative = DNA binding; salmon sperm DNA acridine orange fluorescence polarization;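 active = fitted curve reaches a 35% signal fall AC35 below twice the sample's top valid tested dose, actives reach about 48 µM in these data; inactive = the rest, including activity in the rising direction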;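 note: lower polarization ratio signals compound binding to DNA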
* = called active by the depositor; ? = inconclusive; nt = not tested or not shown. Compounds with a hit are over-represented: about 2.1% of the library has one in this group of screens.

SMILES	EWS-Fli inh	EBV LMP1 NFkB	aSyn UTR inh	Shn3 inh set2	FN deposition inh	PAX8 reporter	DNA binding
COC(=O)C1CCN(C(=O)c2ccc(Cl)c(S(=O)(=O)NCc3cccnc3)c2)CC1	nt	3	-18	4	0	nt	nt
COc1ccc2c3c([nH]c2c1)[C@@H](CO)N(C(=O)c1ccccn1)CC31CN(S(C)(=O)=O)C1	7	nt	nt	nt	nt	nt	nt
CSc1ccc(/C=N/n2c(C3CCCCC3)n[nH]c2=S)cc1	20	4	19	4	-4	5	nt
CCCCNC(=O)CO/N=C(\C)c1cc2ccccc2o1	nt	-1	-50	-7	-7	nt	nt
CC(=O)c1ccc(N=Nc2ccc(C)cc2)cc1	52*	-10	?	6	nt	-81	-14%
Cc1ccccc1OCC(=O)N/N=C/c1cn(Cc2ccccc2)c2ccccc12	nt	0	42	14	0	18	nt
COc1ccc(-c2ccc3c(c2)O[C@@H](CN(C)C(C)=O)[C@@H](C)CN([C@H](C)CO)S3(=O)=O)cc1	1	nt	nt	nt	1	nt	nt
O=c1ccc2ccccc2c2ccccc12	63*	nt	nt	60	10	88*	-12%
O=C(Sc1cccc2cccnc12)c1ccccc1Br	50*	-23	-242	99*	28	100*	-1%
C(=N\Nc1nc2ccccc2[nH]1)/c1ccccn1	70*	-1	112*	89*	13	62*	0%
COc1ccc(-c2cnc3c(c2)C(=O)N([C@@H](C)CO)C[C@H](C)[C@H](CN(C)C(=O)C2CC2)O3)cc1	-1	nt	nt	nt	nt	nt	nt
CC(C)CN(C(=O)CN1CCOCC1)c1c(N)n(CC(C)C)c(=O)[nH]c1=O	61*	5	6	-19	-6	9	-12%
O=c1c2ccccc2c(-c2n[nH]c(=S)o2)nn1Cc1ccccc1	15	8	24	12	nt	-7	nt
CCCCCCCCNC(C)C(O)c1ccc(SC(C)C)cc1 (stereo unspecified)	59*	-94	17	96*	-12	-6	-7%
CO[C@H]1CN(C)C(=O)c2cc(NC(=O)NC3CCCC3)ccc2OC[C@H](C)NC[C@@H]1C	nt	nt	nt	nt	-11	nt	nt
CCCCCC(NC(=O)C1CCN(C(=O)[C@@H](NS(=O)(=O)c2ccc(C)cc2)C(C)C)CC1)C(=O)O (stereo partly specified)	-11	-5	-4	-2	nt	nt	nt
Cc1cc(-c2nc3cc(F)ccc3s2)ccc1N	74*	11	nt	-10	-2	-5	-1%
N#C[C@@H]1[C@H](c2ccc(C#Cc3ccccc3F)cc2)[C@@H](CO)N1C(=O)c1cccnc1	74*	nt	nt	nt	7	47	7%
O=C1/C(=C\c2ccccc2)CN(C(=O)CCN2CCCCC2)C/C1=C/c1ccccc1	80*	-32	nt	94*	10	-4	1%
CCc1cnc(N2[C@H](C#N)[C@H](c3ccc(C#Cc4ccccc4F)cc3)[C@H]2CO)s1	53*	nt	nt	nt	-19	49	-6%
Cc1ccc(SCC(=O)OCC(=O)N(CCC#N)c2ccccc2)cc1C	-1	-5	-3	-25	4	3	nt
O=C(C[C@H]1CC[C@@H](NC(=O)C2CC2)[C@@H](CO)O1)NCc1ccncc1	6	nt	nt	nt	-10	5	nt
C[C@@H]1CCCCO[C@@H](CN(C)Cc2ccc(Cl)c(Cl)c2)[C@@H](C)CN([C@H](C)CO)C(=O)c2cc(NC(=O)c3ccccc3)ccc2O1	-16	nt	nt	nt	-8	15	nt
COc1ccc(C(=O)NCCNc2nc3cc(C)cc(C)c3cc2C#N)c(OC)c1	67*	nt	nt	nt	2	9	-10%
NC(Cc1ccc(C(F)(F)F)cc1)c1csc(NC(=O)Nc2ccccc2Cc2ccccc2)n1 (stereo unspecified)	56*	nt	nt	84	-13	-7	-9%
CCc1ccc(S(=O)(=O)c2ccc(-n3nc(C)cc3N)cc2)cc1	53*	3	-8	20	nt	12	-3%
CN(C)c1ccnc2sc(C(=O)c3ccc(Br)cc3)c(N)c12	-33	1	-85	-62	nt	-28	nt
COc1ccc(NC(=O)N2CCCCN3[C@H](CO)[C@@H](c4ccc(C#Cc5ccccc5)cc4)[C@H]3C2)cc1	5	nt	nt	nt	nt	16	nt
C[C@]12CCC3C(CC[C@H]4CC(O)CC[C@]34C)C1CC/C2=N/O (stereo partly specified)	2	4	17	25	4	28	nt
C[C@@H]1CN([C@@H](C)CO)C(=O)Cc2cc(NC(=O)CCN3CCOCC3)ccc2O[C@H]1CN(C)CC1CC1	-7	nt	nt	nt	-4	4	nt
